Here are results for ten compounds from ChEMBL document CHEMBL2384943, “New Peptide-based antimicrobials for tackling drug resistance in bacteria: single-cell fluorescence imaging” (ACS Med Chem Lett, 2013).

For data set [1], the system named is Escherichia coli. Nature of the data set: Antibacterial activity against wild type Escherichia coli AG100 assessed as growth inhibition after 18 hrs by two-fold serial dilution method. It counts as functional. The following applies: AG100, 18 h. The procedure, abridged: (§1)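 Strains were routinely grown at 37 °C in LB broth or on LB agar, with kanamycin 50 μg·mL–1 added for AG100A and EA298 (EA298 is the tolC derivative of clinical MDR isolate EA289). MICs were read in Mueller Hinton broth with 2-fold serial dilutions, using an inoculum of 2 × 10^5 cfu per 200 μL, scored after 18 h at 37 °C. Ciprofloxacin and fleroxacin served as reference antibiotics.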

For data set [2], the system named is Klebsiella aerogenes. In words: Antibacterial activity against multidrug-resistant Enterobacter aerogenes EA289 overexpressing AcrAB-tolC assessed as growth inhibition after 18 hrs by two-fold serial dilution method. It counts as functional. Conditions: EA289, 18 h. A digest of the protocol:
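Inoculum 2 × 10^5 cfu in Mueller Hinton broth with 2-fold serial compound dilutions. MIC was scored after 18 h at 37 °C. Ciprofloxacin and fleroxacin served as internal reference antibiotics. Strains were routinely grown at 37 °C in LB.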

Data set [3] deals with Klebsiella aerogenes. Nature of the data set: Antibacterial activity against tolC-deficient Enterobacter aerogenes EA298 assessed as growth inhibition after 18 hrs by two-fold serial dilution method. It counts as functional. Conditions: EA298, 18 h; call rule not given here. The procedure, abridged: as §1
The test system of data set [4] is Escherichia coli. In words: Antibacterial activity against acrAB-deficient Escherichia coli AG100A assessed as growth inhibition after 18 hrs by two-fold serial dilution method. It counts as functional. The procedure, abridged:
as §1

Data set [5] deals with Klebsiella aerogenes. In words: Drug uptake in multidrug-resistant Enterobacter aerogenes EA289 overexpressing AcrAB-tolC at 123 uM after 15 to 60 mins by DUV microspectrofluorimetric analysis. It counts as ADME, organism-based. The following applies: in vivo.

Converted amounts (≈) assume the structure as drawn. *1 amine or outer side, *2 acyl side, *3 side chain or, on linkers, in order; H or OH if unused. Where a SMILES comes first, the peptide text is derived from it. The star is where a group is joined. X1 = c1ccc(CN(Cc2ccccc2)Cc2cccc(N*)c2)cc1; X2 = c1ccc(CN(Cc2ccccn2)Cc2cccc(N*)n2)nc1; Glutaryl = O=C(CCCC(=O)[*:2])[*:1]; OBn = c1ccc(CO*)cc1

A word on the MIC: it is the least concentration at which growth counts as inhibited. Take `O=C(O)c1cn(C2CC2)c2cc(N3CCNCC3)c(F)cc2c1=O` [CIPROFLOXACIN]: the minimal inhibitory concentration (MIC) with Escherichia coli [1] is 0.125 µM (≈ 0.0414 µg/mL); with Klebsiella aerogenes [2], 64 µM (≈ 21.2 µg/mL); in the data set on Klebsiella aerogenes [3], 8 µM (≈ 2.65 µg/mL); with Escherichia coli [4], 0.03 µM (≈ 0.00994 µg/mL).

For the compound `CC(=O)N[C@@H](CCCNC(=N)N)C(=O)N[C@@H](Cc1c[nH]c2ccccc12)C(=O)N[C@@H](CCCNC(=N)N)C(=O)N[C@@H](Cc1c[nH]c2ccccc12)C(=O)OCc1ccccc1` (Ac-RWRW-OBn), the MIC is 64 µM (≈ 53.4 µg/mL) in the data set with Escherichia coli [1], above 128 µM with Klebsiella aerogenes [2], 64 µM (≈ 53.4 µg/mL) with Klebsiella aerogenes [3] and 16 µM (≈ 13.4 µg/mL) in the data set on Escherichia coli [4].

As to `CCCCC[C@H](CC(=O)NO)C(=O)N[C@H](C(=O)N1CCC[C@H]1CO)C(C)C` [ACTINONIN], the MIC in the data set with Escherichia coli [1] is above 128 µM; in the data set with Klebsiella aerogenes [2], above 128 µM; with Klebsiella aerogenes [3], 32 µM (≈ 12.3 µg/mL); with Escherichia coli [4] it was 2 µM (≈ 0.771 µg/mL).

With `N=C(N)NCCC[C@H](NC(=O)CCCC(=O)Nc1cccc(CN(Cc2ccccc2)Cc2ccccc2)c1)C(=O)N[C@@H](Cc1c[nH]c2ccccc12)C(=O)N[C@@H](CCCNC(=N)N)C(=O)N[C@@H](Cc1c[nH]c2ccccc12)C(=O)OCc1ccccc1` ({X1-Glutaryl}-RWRW-OBn), the MIC with Escherichia coli [1], in the data set with Klebsiella aerogenes [2], in the data set on Klebsiella aerogenes [3] and with Escherichia coli [4] was 64 µM (≈ 76.3 µg/mL) throughout.

As for `N=C(N)NCCC[C@H](NC(=O)[C@H](Cc1c[nH]c2ccccc12)NC(=O)CCCC(=O)Nc1cccc(CN(Cc2ccccn2)Cc2ccccn2)n1)C(=O)N[C@@H](Cc1c[nH]c2ccccc12)C(=O)N[C@@H](CCCNC(=N)N)C(=O)N[C@@H](Cc1c[nH]c2ccccc12)C(=O)N[C@@H](CCCNC(=N)N)C(=O)OCc1ccccc1` ({X2-Glutaryl}-WRWRWR-OBn), the MIC came out at 8 µM (≈ 12.3 µg/mL) in the data set with Escherichia coli [1], 16 µM (≈ 24.6 µg/mL) in the data set with Klebsiella aerogenes [2], 8 µM (≈ 12.3 µg/mL) with Klebsiella aerogenes [3] and 8 µM (≈ 12.3 µg/mL) in the data set with Escherichia coli [4].

Consider `N=C(N)NCCC[C@H](NC(=O)CCCC(=O)Nc1cccc(CN(Cc2ccccn2)Cc2ccccn2)n1)C(=O)N[C@@H](Cc1c[nH]c2ccccc12)C(=O)N[C@@H](CCCNC(=N)N)C(=O)N[C@@H](Cc1c[nH]c2ccccc12)C(=O)N[C@@H](CCCNC(=N)N)C(=O)N[C@@H](Cc1c[nH]c2ccccc12)C(=O)OCc1ccccc1` ({X2-Glutaryl}-RWRWRW-OBn), for which the MIC was determined as 8 µM (≈ 12.3 µg/mL) in the data set with Escherichia coli [1], 16 µM (≈ 24.6 µg/mL) in the data set with Klebsiella aerogenes [2], 8 µM (≈ 12.3 µg/mL) with Klebsiella aerogenes [3] and 8 µM (≈ 12.3 µg/mL) in the data set on Escherichia coli [4].

For `CN(C)c1cccc2c(S(=O)(=O)NCCCC[C@@H](NC(=O)CCCC(=O)Nc3cccc(CN(Cc4ccccc4)Cc4ccccc4)c3)C(=O)N[C@@H](CCCNC(=N)N)C(=O)N[C@@H](Cc3c[nH]c4ccccc34)C(=O)N[C@@H](CCCNC(=N)N)C(=O)N[C@@H](Cc3c[nH]c4ccccc34)C(=O)OCc3ccccc3)cccc12`, in the data set with Klebsiella aerogenes [5], the Drug uptake result is reported as “Active”.

With `CN1CCN(c2c(F)cc3c(=O)c(C(=O)O)cn(CCF)c3c2F)CC1` [FLEROXACIN], the minimum inhibitory concentration (MIC) is 0.5 µM (≈ 0.185 µg/mL) in the data set with Escherichia coli [1], above 128 µM in the data set on Klebsiella aerogenes [2], 16 µM (≈ 5.91 µg/mL) in the data set on Klebsiella aerogenes [3] and 0.125 µM (≈ 0.0462 µg/mL) in the data set with Escherichia coli [4].

For the compound `N=C(N)NCCC[C@H](NC(=O)[C@H](Cc1c[nH]c2ccccc12)NC(=O)CCCC(=O)Nc1cccc(CN(Cc2ccccn2)Cc2ccccn2)n1)C(=O)N[C@@H](Cc1c[nH]c2ccccc12)C(=O)N[C@@H](CCCNC(=N)N)C(=O)OCc1ccccc1` ({X2-Glutaryl}-WRWR-OBn), the minimum inhibitory concentration (MIC) with Escherichia coli [1] worked out at 16 µM (≈ 19.1 µg/mL); in the data set on Klebsiella aerogenes [2] it was 8 µM (≈ 9.56 µg/mL); with Klebsiella aerogenes [3] it was 4 µM (≈ 4.78 µg/mL); with Escherichia coli [4], 8 µM (≈ 9.56 µg/mL).

Consider `N=C(N)NCCC[C@H](NC(=O)CCCC(=O)Nc1cccc(CN(Cc2ccccn2)Cc2ccccn2)n1)C(=O)N[C@@H](Cc1c[nH]c2ccccc12)C(=O)N[C@@H](CCCNC(=N)N)C(=O)N[C@@H](Cc1c[nH]c2ccccc12)C(=O)OCc1ccccc1` ({X2-Glutaryl}-RWRW-OBn), for which the MIC stood at 32 µM (≈ 38.2 µg/mL) in the data set on Escherichia coli [1], 16 µM (≈ 19.1 µg/mL) with Klebsiella aerogenes [2], 8 µM (≈ 9.56 µg/mL) in the data set on Klebsiella aerogenes [3] and 8 µM (≈ 9.56 µg/mL) in the data set with Escherichia coli [4].
